Assay outcomes from PubChem BioAssay.
HCV NS3 hel inh = inhibitors of HCV NS3 helicase, primary screen, biochemical, Cy5 molecular beacon fluorescence | Hepatitis C virus NS3 helicase | NS3 helicase DNA unwinding | inhibition, % at 10.9 µM | 290,000 tested, 0.56% active;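 active = inhibition above the mean of all tested compounds plus 3 SD, set per campaign, cut at about 35% in these data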
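assay system = NS3 helicase fragment of HCV | buffer or medium = MOPS pH 6.5, MgCl2, DTT, Tween20, BSA | timing = 60 min unwinding reaction at 25 °C after ATP addition | signal = Cy5 beacon fluorescence read at start and 1 h | read-out basis = % inhibition of unwinding | control set = low DMSO, high thioflavine S at 110 µM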
HIF act = HIF pathway transcriptional activators, primary screen, cell-based, U2OS HRE-luciferase, luminescence | U2OS HRE-luciferase reporter; normalized: DMSO 0%, desferrioxamine 100% | activation, % at 7.5 µM (by protocol) | 300,000 tested, 0.32% active;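 active = mean activation of at least 10% of the iron chelator positive control signal, with at least half of replicates also reaching 10%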
DNA FID counter-1 = compounds displacing fluorescent DNA intercalator, primary screen, artefact control for HCV NS3 helicase inhibitor project, biochemical, FID fluorescence | DNA fluorescent intercalator displacement | inhibition, % at 7.9 µM | 290,000 tested, 0.17% active;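 note: higher means more ethidium bromide displaced from hairpin DNA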
PP1 inh = PP1-alpha phosphatase inhibitors, primary screen, counter-screen for PP5 inhibitor project, biochemical, fluorescence, OMFP substrate, single point. AID 2235, 2010. purified PP1alpha. Serine/threonine-protein phosphatase PP1-alpha catalytic subunit (Homo sapiens), P62136. inhibition, % at 6.7 µM. 320,000 tested, 0.9% active;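 active = inhibition above the mean inhibition of all tested compounds plus 3 SD, computed separately for each screening campaign, cut at about 15% in these data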
Target sequence (P62136 whole entry, looked up): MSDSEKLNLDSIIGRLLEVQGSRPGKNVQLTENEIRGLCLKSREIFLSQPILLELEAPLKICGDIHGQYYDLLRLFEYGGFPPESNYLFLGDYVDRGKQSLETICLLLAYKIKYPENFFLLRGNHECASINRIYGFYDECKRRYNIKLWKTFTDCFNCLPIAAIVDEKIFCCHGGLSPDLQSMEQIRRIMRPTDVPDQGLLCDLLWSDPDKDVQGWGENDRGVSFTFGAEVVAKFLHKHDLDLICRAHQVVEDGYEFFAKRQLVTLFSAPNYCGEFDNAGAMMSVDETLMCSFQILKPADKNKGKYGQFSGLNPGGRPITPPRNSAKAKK
PP5 inh = PP5 phosphatase inhibitors, primary screen, biochemical, fluorescence; purified PP5c, OMFP substrate fluorescence; AID 1987, 2009; inhibition, % at 6.7 µM; 320,000 tested, 0.18% active; Serine/threonine-protein phosphatase 5 (Homo sapiens), P53041;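 active = inhibition above the campaign's mean inhibition across all tested compounds plus 3 SD, cut at about 9.5% in these data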
NS3 helicase cf = HCV NS3 helicase inhibitors, retest, confirmation, biochemical, Cy5 molecular beacon fluorescence, triplicate. shares compounds with HCV NS3 hel inh. NS3 helicase DNA unwinding. inhibition, % at 10.9 µM. 1,600 tested, 31% active;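 active = inhibition above the mean of all tested compounds plus 3 SD, cutoff set per campaign, cut at about 36% in these data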
DNA FID counter-2 = compounds displacing fluorescent DNA intercalator, artefact control for HCV NS3 helicase inhibitor project, biochemical, FID fluorescence, triplicate; shares compounds with HCV NS3 hel inh; DNA fluorescent intercalator displacement; inhibition, % at 7.9 µM; 1,600 tested, 4% active;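 note: higher means more displacement of ethidium bromide from the DNA hairpin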
Each line names hits and unclear results; the compound was inactive in the other large screens (follow-up assays come after a bar, where shown). Only some compounds are listed: those with a hit (about 1.9% of all), similar ones and a draw of the others. Cut-off read from the data, not from the text of the source, unless noted: active = inhibition above about 37%; inactive = the rest.

Cc1ccccc1NC1c2ccccc2C(=O)N1Cc1ccco1 (stereo not given)	HCV NS3 hel inh 41 | NS3 helicase cf inactive | DNA FID counter-2 inactive
Oc1ccc(-c2csc(Nc3ccccn3)n2)cc1O	none
COc1cc(NC(=O)C(=O)NNC(=O)C2CCCCC2)c(OC)cc1Cl	HCV NS3 hel inh 36 | NS3 helicase cf inactive | DNA FID counter-2 inactive
CCCCCOc1ccc(N2C(=O)CC(N(O)c3ccccc3)C2=O)cc1 (stereo not given)	HCV NS3 hel inh 45 | NS3 helicase cf inactive | DNA FID counter-2 inactive
CCc1ccccc1-n1c(SCC(=O)NC)nnc1-c1ccco1	none
NS(=O)(=O)c1ccc(-c2ccc(/C=N/Nc3ccc(C(=O)O)cc3)o2)cc1	none
O=C(Nc1cccc2ccccc12)c1ccc([N+](=O)[O-])cc1	HCV NS3 hel inh 41 | NS3 helicase cf inactive | DNA FID counter-2 inactive
CCN1CCN(c2nnc(-c3ccc(C)cc3)c3ccccc23)CC1	none
COc1ccc(/C=C\c2onc(C)c2S(=O)(=O)N2CCC(C(=O)NCc3ccco3)CC2)cc1	HCV NS3 hel inh 50 | NS3 helicase cf inactive | DNA FID counter-2 inactive
CSCCC(NC(=O)c1cncc(Br)c1)C(=O)O (stereo not given)	HCV NS3 hel inh 40 | NS3 helicase cf inactive | DNA FID counter-2 inactive
COc1nc(-c2ccc(C)cc2)ccc1-c1noc(-c2ccco2)n1	HCV NS3 hel inh 40 | NS3 helicase cf inactive | DNA FID counter-2 inactive
N#Cc1c(NC(=O)c2ccccc2Cl)n(Cc2ccccc2)c2nc3ccccc3nc12	HCV NS3 hel inh 41, PP1 inh 22 (no result: HIF act) | NS3 helicase cf 38 | DNA FID counter-2 inactive
Cc1csc(NC(=O)C(C)Oc2ccc(Br)cc2)n1 (stereo not given)	none (no result: HCV NS3 hel inh, DNA FID counter-1)
Cc1ccc(-c2csc(NC(=O)c3ccc(Br)cc3)c2C(=O)O)cc1	HCV NS3 hel inh 42 | NS3 helicase cf 69 | DNA FID counter-2 inactive
N=c1c(S(=O)(=O)c2ccccc2)cc2c(=O)n3ccccc3nc2n1Cc1ccco1	HCV NS3 hel inh 37 | NS3 helicase cf inactive | DNA FID counter-2 inactive
Cc1ccnc(NS(=O)(=O)c2ccc(NC(=O)c3ccc4c(c3)OCCO4)cc2)n1	none
CCOC(=O)C1CCCN(C(=O)c2cc3c(=O)n(C)c4ccccc4c3n2C)C1 (stereo not given)	HCV NS3 hel inh 75 | NS3 helicase cf inactive | DNA FID counter-2 inactive
Cc1cc(-c2csc(NC(=O)c3ccccc3C(F)(F)F)n2)c(C)n1Cc1ccccc1	HCV NS3 hel inh 50 | NS3 helicase cf inactive | DNA FID counter-2 inactive
CC(=O)N(C)c1ccc(N=Cc2c(O)ccc3ccccc23)cc1	HCV NS3 hel inh 36 | NS3 helicase cf inactive | DNA FID counter-2 inactive
CCc1ccccc1N1C(=O)C(Cl)=C(N2CCOCC2)C1=O	none
N#CC1=C(N)S[C@@H](C(=O)c2ccc(F)cc2)[C@@H]1c1cccs1	HCV NS3 hel inh 39 | NS3 helicase cf inactive | DNA FID counter-2 inactive
Cc1cc(N=Cc2c(O)ccc3cc(Br)ccc23)no1	HCV NS3 hel inh 37 | NS3 helicase cf inactive | DNA FID counter-2 39
O=C(COc1ccccc1)Nc1nnc(-c2ccc(F)cc2)o1	HCV NS3 hel inh 60 | NS3 helicase cf inactive | DNA FID counter-2 inactive
CC(C(=O)O)N1C(=O)/C(=C/C=C/c2ccco2)SC1=S (stereo not given)	HCV NS3 hel inh 51 | NS3 helicase cf 81 | DNA FID counter-2 inactive
O=C(NCCN1CCCC1)c1ccc(Cn2c(=S)[nH]c3cc4c(cc3c2=O)OCO4)cc1	none
CCC(C)(C)C1CCC(=NNc2nc3ccccc3[nH]2)CC1 (stereo not given)	none
O=C(CSc1nc2ccccc2n1Cc1ccccc1Cl)N/N=C/c1ccccc1C(=O)O	HCV NS3 hel inh 40 | NS3 helicase cf 50 | DNA FID counter-2 inactive
COC(=O)c1ccc(CN2CCN(CC(C)C)C(CCO)C2)cc1 (stereo not given)	HCV NS3 hel inh 38 | NS3 helicase cf inactive | DNA FID counter-2 inactive
OC(COc1ccccc1)Cn1c2ccccc2c2ccccc21 (stereo not given)	none
O=C1CC(N2CCN(c3ccccc3)CC2)C(=O)N1c1cccc(Cl)c1 (stereo not given)	none
COc1cc(CNC(=O)c2ccc3c(c2)S(=O)(=O)c2ccccc2C3=O)cc(OC)c1	none (no result: HCV NS3 hel inh, DNA FID counter-1)
Cc1cc2c(cc1S(=O)(=O)Nc1cccc(F)c1)n(C)c(=O)c(=O)n2C	none
NNC(=O)c1oc2nc(-c3cccs3)cc(-c3ccco3)c2c1N	none
CCNC(=S)NNC(=O)c1ccccn1	none
COC(=O)c1sccc1NC(=O)C1C2C=CC(O2)C1C(=O)O (stereo not given)	none
Cc1ccc(OCc2n[nH]c(=S)n2-c2ccc(Br)cc2)cc1	HCV NS3 hel inh 37 | NS3 helicase cf inactive | DNA FID counter-2 inactive
CS(=O)(=O)c1sc2nc(-c3cccs3)cc(-c3ccccc3)c2c1N	HCV NS3 hel inh 46 | NS3 helicase cf 78 | DNA FID counter-2 inactive
O=C(O)CC(c1cccc2ccccc12)n1cccc1 (stereo not given)	HCV NS3 hel inh 67 | NS3 helicase cf inactive | DNA FID counter-2 inactive
CCOc1ccc(N2C(=O)CC(N3CCN(c4ccc([N+](=O)[O-])cc4)CC3)C2=O)cc1 (stereo not given)	HCV NS3 hel inh 47 | NS3 helicase cf inactive | DNA FID counter-2 inactive
CC1(C)C(=O)Nc2ccccc2N1C(=O)Cn1ncc(Cl)c(Cl)c1=O	HCV NS3 hel inh 47 | NS3 helicase cf inactive | DNA FID counter-2 inactive
CC(=O)c1cn(CC(=O)Nc2ccccc2Cl)c2ccccc12	none
O=C(NCc1ccccc1)c1nncc(-c2ccccc2)n1	none (no result: HCV NS3 hel inh, HIF act, DNA FID counter-1)
O=C(Nc1ncccc1O)c1ccc2ccccc2c1	none
O=[N+]([O-])c1ccc(N2CCN(S(=O)(=O)c3ccc4ccccc4c3)CC2)cc1NCC1CCCO1 (stereo not given)	HCV NS3 hel inh 53 | NS3 helicase cf inactive | DNA FID counter-2 inactive
COc1ccc(S(=O)(=O)N2CCN(Cc3ccccc3)CC2)cc1OC	HCV NS3 hel inh 97 (no result: PP1 inh, PP5 inh) | NS3 helicase cf inactive | DNA FID counter-2 inactive
